Compound activity (PubChem BioAssay)
ZTA counter = blocks Epstein-Barr virus ZTA, an EBNA-1 counter-screen; 320,000 compounds, 0.15% hits; ZTA-DNA binding, fluorescence polarization; inhibition, % at 11 µM; P03206; in the data active = inhibition above about 33%
Target sequence (P03206 whole entry, looked up): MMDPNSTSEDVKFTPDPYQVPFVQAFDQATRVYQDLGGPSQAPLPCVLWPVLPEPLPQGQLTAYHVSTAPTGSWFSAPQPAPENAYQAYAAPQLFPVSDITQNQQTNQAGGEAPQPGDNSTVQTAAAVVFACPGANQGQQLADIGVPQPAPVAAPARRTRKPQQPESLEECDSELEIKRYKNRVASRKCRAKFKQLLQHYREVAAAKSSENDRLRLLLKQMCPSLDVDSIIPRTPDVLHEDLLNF
EBV gp42 block = blocks Epstein-Barr virus glycoprotein 42 binding; 220,000 compounds, 0.42% hits; AID 1085; Fluorescence polarization binding assay, mP read-out; Q1HVG2; inhibition, % (tested at 21.74 µM); in the data active = inhibition above about 50%
Target sequence (Q1HVG2 whole entry, looked up): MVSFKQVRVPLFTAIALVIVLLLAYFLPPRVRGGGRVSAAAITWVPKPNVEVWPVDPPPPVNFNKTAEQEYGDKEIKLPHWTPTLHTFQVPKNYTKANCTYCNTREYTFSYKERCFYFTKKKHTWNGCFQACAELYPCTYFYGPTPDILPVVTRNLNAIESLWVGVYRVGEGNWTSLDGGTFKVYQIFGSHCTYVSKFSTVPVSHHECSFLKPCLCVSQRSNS
core dimer inh = HCV core protein dimerization inhibition; AID 1899; 300,000 compounds, 0.33% hits; TR-FRET GST/Flag-core106 dimerization, 1536-well; inhibition, % at 5 µM;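 active = inhibition above the mean of all tested compounds plus 3 SD, set per screening campaign, cut at about 45% in these data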
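assay system = GST-tagged and Flag-tagged HCV core protein residues 1-106 | controls = unlabelled core106 and no-GST-core106 wells | incubation = compound-protein-antibody incubation 4 h at 22.5 °C | probe or stimulus = Eu donor and XL665 acceptor anti-tag antibodies | read-out = % inhibition based on acceptor/donor emission ratio | signal = TR-FRET 671 and 617 nm emission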
EBNA-1 inhibitor = blocks EBNA-1 binding to DNA | EBNA-1 DNA binding, fluorescence polarization | inhibition, % at 14.8 µM | 300,000 compounds, 0.34% hits | AID 1950; in the data active = inhibition above about 28%
MEX-5 binding = C. elegans MEX-5 TCR-2 RNA binding activity; Q9XUB2; MEX-5/FITC-TCR2 RNA binding, fluorescence polarization; active compounds read low; activity score (negative = inhibition of binding), % at 10 µM; 300,000 compounds, 0.38% hits; AID 1832;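 active = inhibition past about -25% in most replicates, and total fluorescence under double the plate's negative control median, limit read from the data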
HCV NS3 hel inh = inhibitors of Hepatitis C virus NS3 helicase; inhibition, % at 10.9 µM; AID 1800; NS3 helicase DNA unwinding, Cy5 molecular beacon fluorescence; 290,000 compounds, 0.56% hits;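 active = inhibition above the mean of all tested compounds plus 3 SD, set per campaign, cut at about 35% in these data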
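Material: hepatitis C virus NS3 helicase domain fragment enzyme; measured by: Cy5 fluorescence, 0 and 60 min reads; control set: DMSO and thioflavine S; incubation: 60 min unwinding reaction at 25 °C after ATP addition; read-out basis: % inhibition from 60/0 min fluorescence ratio, DMSO 0%, thioflavine S 100%; repeats: singlicate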
NS3 helicase cf = confirmation of Hepatitis C virus NS3 helicase inhibitors. 1,600 compounds, 31% hits. inhibition, % at 10.9 µM. NS3 helicase DNA unwinding, Cy5 molecular beacon fluorescence. shares compounds with HCV NS3 hel inh. AID 1943;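 active = inhibition above the mean of all tested compounds plus 3 SD, cutoff set per campaign, cut at about 36% in these data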
DNA FID counter = displaces DNA intercalator in HCV helicase counter-screen; shares compounds with HCV NS3 hel inh; DNA fluorescent intercalator displacement, fluorescence; inhibition, % at 7.9 µM; 1,600 compounds, 4% hits; AID 1945; in the data active = inhibition above about 37%;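 note: higher means more displacement of ethidium bromide from the DNA hairpin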
Of the large screens only hits and unclear results are named; the others gave an inactive call (follow-up assays come after a bar, where shown). Hits are enriched below; roughly 1.7% of the tested compounds scored in any of these assays.

Cc1ccc(S(=O)(=O)N(C(=O)c2ccco2)c2cc3sc(=O)oc3c3ccccc23)cc1	HCV NS3 hel inh 40 | NS3 helicase cf inactive | DNA FID counter inactive
O=C(NC(=S)N1CCOCC1)c1cn(-c2ccccc2)nc1-c1ccc(F)cc1	none (no result: EBV gp42 block, core dimer inh, EBNA-1 inhibitor, MEX-5 binding, HCV NS3 hel inh)
Cc1ccnc(NC(=O)C2CC(=O)N(c3ccc4c(c3)OCCO4)C2)c1 (stereo unspecified)	none (no result: EBV gp42 block)
O=c1[nH]n2c(=O)c3c([nH]c2c1N=Nc1cccc(C(F)(F)F)c1)CCCC3	HCV NS3 hel inh 64 | NS3 helicase cf 79 | DNA FID counter inactive
CCOC(=O)c1ccccc1NC(=O)c1ccc2nc[nH]c2c1	none (no result: EBV gp42 block)
COc1ccc(/C(C)=N/NC(=S)NCCc2ccccc2)c(O)c1	HCV NS3 hel inh 42 (no result: EBV gp42 block) | NS3 helicase cf inactive | DNA FID counter inactive
CC(=O)c1ccc(NC(=O)c2ccc3nc(-c4ccco4)c(-c4ccco4)nc3c2)cc1	EBV gp42 block 98.9, core dimer inh 78.1, HCV NS3 hel inh 38.7 | NS3 helicase cf 77.9 | DNA FID counter inactive
N#Cc1c(N2CCCCC2)nc(N)c2c(N)nc3c(c12)CC(CCl)O3 (stereo unspecified)	HCV NS3 hel inh 58 | NS3 helicase cf inactive | DNA FID counter inactive
CCC(=O)OC1(C)C(=O)C=C2C=C(c3ccsc3)OC=C2C1=O (stereo unspecified)	none (no result: HCV NS3 hel inh)
CC(=O)c1ccc(NC(=O)C2Cc3ccccc3CN2C(=O)c2ccccc2)cc1 (stereo unspecified)	none
COC(=O)c1ccccc1OCC(=O)NC1CCCCC1	none
O=C(O)c1ccccc1C(=O)N1N=C(c2ccccc2)CC1c1ccccc1O (stereo unspecified)	none (no result: EBV gp42 block)
CC(COc1ccccc1Cc1ccccc1)N1CCCCC1 (stereo unspecified)	none (no result: EBV gp42 block, HCV NS3 hel inh)
COc1ccc(NS(=O)(=O)c2ccc(N3CCOCC3)c(N)c2)cc1	none (no result: EBV gp42 block, core dimer inh, EBNA-1 inhibitor, MEX-5 binding, HCV NS3 hel inh)
COc1cccc(/C=C2/C(=O)NN(c3ccccc3)C2=O)c1	none (no result: ZTA counter, EBV gp42 block, core dimer inh, EBNA-1 inhibitor)
CCOC(=O)c1cn(Cc2ccc(C)cc2)c2cc(F)ccc2c1=O	none (no result: EBV gp42 block)
CC(=O)c1ccc(OC(=O)/C=C/c2ccccc2)cc1	HCV NS3 hel inh 39 (no result: EBV gp42 block) | NS3 helicase cf inactive | DNA FID counter inactive
N=C1S/C(=C\c2ccco2)C(=O)N1c1ccc2c(c1)OCO2	HCV NS3 hel inh 39.7 | NS3 helicase cf inactive | DNA FID counter inactive
N/C(=N\O)c1ccc(Cl)cc1Cl	none
Cc1cccc(N(CC(=O)NCC2CCCO2)C(=O)CNS(=O)(=O)c2ccc(Cl)cc2)c1 (stereo unspecified)	none (no result: EBV gp42 block)
O=c1[nH]c(C2CCN(S(=O)(=O)c3ccccc3)CC2)nc2c1nnn2Cc1c(F)cccc1Cl	none (no result: EBV gp42 block)
Nc1ccc(C(CC(=O)O)n2cccc2)cc1 (stereo unspecified)	HCV NS3 hel inh 52.0 | NS3 helicase cf inactive | DNA FID counter inactive
CC(=O)N/C(=C\c1ccccc1)C(=O)OCC(=O)N(CC(C)C)c1c(N)n(Cc2ccccc2)c(=O)[nH]c1=O	none (no result: EBV gp42 block, HCV NS3 hel inh)
Cc1ncoc1C(=O)NC1CCCc2c1cnn2-c1ccc(C(C)(C)C)cc1 (stereo unspecified)	none (no result: ZTA counter, EBV gp42 block, core dimer inh, EBNA-1 inhibitor)
O=C(O)c1cccc(NC(=S)N/N=C/c2ccccc2OCc2ccc(Br)cc2)c1	HCV NS3 hel inh 41.7 | NS3 helicase cf 63.4 | DNA FID counter inactive
CC1CCCN(S(=O)(=O)c2ccc(C(=O)Nc3nnc(C4=COCCO4)o3)cc2)C1 (stereo unspecified)	HCV NS3 hel inh 65 (no result: EBV gp42 block) | NS3 helicase cf inactive | DNA FID counter inactive
Cc1ccc(C(=O)c2c(C)oc3c2C(=O)C(=O)c2ccccc2-3)cc1	HCV NS3 hel inh 36 | NS3 helicase cf inactive | DNA FID counter inactive
COc1ccc(NC(=O)CSc2nnnn2C2CC2)cc1S(=O)(=O)N1CCOCC1	none (no result: EBV gp42 block, core dimer inh, EBNA-1 inhibitor, MEX-5 binding, HCV NS3 hel inh)
Cc1c(C(=O)OCC(C)C)[nH]c2c1C(=O)CC(c1ccco1)C2 (stereo unspecified)	core dimer inh 47, HCV NS3 hel inh 37 | NS3 helicase cf inactive | DNA FID counter inactive
C=CCOC(=O)c1[nH]c2c(c1C)C(=O)CC(c1ccco1)C2 (stereo unspecified)	HCV NS3 hel inh 39 | NS3 helicase cf inactive | DNA FID counter inactive
